Calls of active or inactive are those of the source. The calls are words filed in the database; no cut-off is given here.
Tests used:
HCT-116 [1] = experiment: Inhibition of Wnt/beta-catenin signaling pathway in human HCT116 cells assessed as downregulation of CCND1 mRNA expression at 5 to 10 uM after 12 hrs by real-time PCR analysis; assay type: cell-based
Method in brief: (§1)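 HCT116 cells treated 12 h. Total RNA by TRI reagent, reverse-transcribed, SYBR Green real-time PCR: 40 cycles of 95 °C 20 s, 56 °C 20 s, 72 °C 30 s. Fold change by 2^−ΔΔCT normalized to β-actin, relative to untreated control; quadruplicate.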

HCT-116 [2] = experiment: Inhibition of Beta-catenin/TCF complex binding to DNA in human HCT116 cells at 5 to 10 uM after 30 mins by electrophoretic mobility shift assay; assay type: cell-based
Method in brief: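 HCT116 cells (1 × 10^6) treated 30 min. Nuclear extract made by NP-40 hypotonic lysis, then 420 mM NaCl hypertonic extraction; protein by Bradford. Binding: 8 μg nuclear protein with 1.5 pmol biotin-labeled TCF binding probe, 15 °C for 30 min, read by EMSA against vehicle-treated cells.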

HCT-116 [3] = experiment: Inhibition of Wnt/beta-catenin codon 45 deletion mutant signaling pathway human HCT116 cells assessed as inhibition of TCF4 transcriptional activity after 24 hrs by TOPflash reporter gene assay; assay type: cell-based
Method in brief: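 HCT116 cells seeded at 1.5 × 10^4/well and lipofected after 24 h with 0.1 μg TOPflash (or FOPflash) plus 0.005 μg Renilla; no β-catenin/TCF4 added. Treated 24 h for 24 h. Dual luciferase, Renilla-normalized, relative to vehicle; means ± SD, n = 3, four separate determinations.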

HEK293 [4] = experiment: Inhibition of Wnt/beta-catenin (unknown origin) signaling pathway expressed in HEK293 cells assessed as inhibition of TCF4 transcriptional activity at 5 to 40 uM after 24 hrs by FOPflash reporter gene assay; assay type: cell-based; conditions: Homo sapiens
Method in brief: (§2)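 HEK293 cells seeded at 1.5 × 10^4/well. After 24 h, lipofected with 0.1 μg TOPflash or FOPflash, 0.005 μg Renilla, 0.02 μg β-catenin and 0.004 μg TCF4 vectors. Treated 24 h after transfection for 24 h. Dual luciferase read-out, firefly normalized to Renilla, relative to vehicle; triplicate.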

HEK293 [5] = experiment: Inhibition of Wnt/beta-catenin (unknown origin) signaling pathway expressed in HEK293 cells assessed as inhibition of TCF4 transcriptional activity after 24 hrs by TOPflash reporter gene assay; assay type: cell-based; conditions: Homo sapiens; method in brief: as §2
HCT-116 [6] = experiment: Antitumor activity against human HCT116 cells xenografted in BALB/c-nu mouse assessed as tumor growth inhibition at 10 mg/kg, ip administered 3 times per week for 4 weeks measured every 2 to 3 days during treatment relative to control; assay type: functional; conditions: HCT-116, ip, route intraperitoneal, read-out: TGI
Method in brief: (§3)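 Female BALB/c-nu mice, 4−6 weeks old, acclimated one week, given 2 × 10^6 HCT116 cells sc in the flank. Dosing began near 100 mm3, about day 8; five mice per group. Dose in 0.5% Tween 80 in normal saline, 200 μL ip; controls got vehicle. Tumor volume by caliper = L × W × H/2. Study ended when control tumors averaged ~1300 mm3.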

Mus musculus [7] = experiment: (§4) In vivo inhibition of Wnt/beta-catenin signaling pathway in human HCT116 cells xenografted in BALB/c-nu mouse assessed as downregulation of Ki-67 expression at 10 to 20 mg/kg, ip administered 3 times per week measured after 4 weeks by hematoxylin staining-based inverted phase-contrast microscopic analysis; assay type: functional, organism-based; conditions: HCT-116
Method in brief: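 Immunohistochemistry on xenograft tumor sections from ip-dosed mice. Ki-67 detected with anti-Ki67 antibody and an LSAB+ HRP system. Sections counterstained with hematoxylin and photographed under an inverted phase-contrast microscope at 200×.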

Mus musculus [8] = experiment: as §4, with “beta-catenin” for “Ki-67”; assay type: functional, organism-based; conditions: HCT-116
Mus musculus [9] = experiment: as §4, with “cyclin D1” for “Ki-67”; assay type: functional, organism-based; conditions: HCT-116
Mus musculus [10] = experiment: In vivo inhibition of Wnt/beta-catenin signaling pathway in human HCT116 cells xenografted in BALB/c-nu mouse assessed as downregulation of survivin protein expression at 10 to 20 mg/kg, ip administered 3 times per week measured after 4 weeks by Western blot analysis; assay type: functional, organism-based; conditions: HCT-116
Method in brief: (§5)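 Part of each frozen xenograft tumor was thawed on ice and hand-homogenized in Complete Lysis Buffer. Protein was quantified and aliquots stored at −80 °C. Western blot: SDS-PAGE, PVDF transfer, ECL detection, compared with vehicle-treated tumors.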

Mus musculus [11] = experiment: In vivo inhibition of Wnt/beta-catenin signaling pathway in human HCT116 cells xenografted in BALB/c-nu mouse assessed as downregulation of CMYC protein expression at 10 to 20 mg/kg, ip administered 3 times per week measured after 4 weeks by Western blot analysis; assay type: functional, organism-based; conditions: HCT-116; method in brief: as §5
Mus musculus [12] = experiment: In vivo inhibition of Wnt/beta-catenin signaling pathway in human HCT116 cells xenografted in BALB/c-nu mouse assessed as downregulation of CCND1 protein expression at 10 to 20 mg/kg, ip administered 3 times per week measured after 4 weeks by Western blot analysis; assay type: functional, organism-based; conditions: HCT-116; method in brief: as §5
Mus musculus [13] = experiment: In vivo inhibition of Wnt/beta-catenin signaling pathway in human HCT116 cells xenografted in BALB/c-nu mouse assessed as downregulation of NKD1 mRNA expression at 10 to 20 mg/kg, ip administered 3 times per week measured after 4 weeks by real-time PCR analysis; assay type: functional, organism-based; conditions: HCT-116
Method in brief: (§6)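 Frozen tumors from ip-dosed HCT116 xenograft mice were extracted with TRI reagent and reverse-transcribed. SYBR Green real-time PCR run 40 cycles of 95/56/72 °C. Expression by 2^−ΔΔCT normalized to β-actin, relative to vehicle-treated controls; quadruplicate.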

Mus musculus [14] = experiment: In vivo inhibition of Wnt/beta-catenin signaling pathway in human HCT116 cells xenografted in BALB/c-nu mouse assessed as downregulation of PLAU mRNA expression at 10 to 20 mg/kg, ip administered 3 times per week measured after 4 weeks by real-time PCR analysis; assay type: functional, organism-based; conditions: HCT-116; method in brief: as §6
Mus musculus [15] = experiment: In vivo inhibition of Wnt/beta-catenin signaling pathway in human HCT116 cells xenografted in BALB/c-nu mouse assessed as downregulation of MMP7 mRNA expression at 10 to 20 mg/kg, ip administered 3 times per week measured after 4 weeks by real-time PCR analysis; assay type: functional, organism-based; conditions: HCT-116; method in brief: as §6
Mus musculus [16] = experiment: In vivo inhibition of Wnt/beta-catenin signaling pathway in human HCT116 cells xenografted in BALB/c-nu mouse assessed as downregulation of CMYC mRNA expression at 10 to 20 mg/kg, ip administered 3 times per week measured after 4 weeks by real-time PCR analysis; assay type: functional, organism-based; conditions: HCT-116; method in brief: as §6
Mus musculus [17] = experiment: In vivo inhibition of Wnt/beta-catenin signaling pathway in human HCT116 cells xenografted in BALB/c-nu mouse assessed as downregulation of CCND1 mRNA expression at 10 to 20 mg/kg, ip administered 3 times per week measured after 4 weeks by real-time PCR analysis; assay type: functional, organism-based; conditions: HCT-116; method in brief: as §6
Mus musculus [18] = experiment: Toxicity in BALB/c-nu mouse xenografted with human HCT116 cells assessed as change in body weight at 10 to 20 mg/kg, ip administered 3 times per week measured for 4 weeks; assay type: organism-based, HCT-116; set-up: dose 10-20 mg/kg, route intraperitoneal; conditions: in vivo, 672 h
Method in brief: (§7)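 Same HCT116 flank xenograft in female BALB/c-nu mice, five per group, dosed ip in 0.5% Tween 80/saline with vehicle controls. Toxicity was judged from lethality and body weight loss, with body weights tracked through the study.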

Mus musculus [19] = experiment: Toxicity in BALB/c-nu mouse xenografted with human HCT116 cells assessed as overt toxicity at 10 to 20 mg/kg, ip administered 3 times per week measured for 4 weeks; assay type: organism-based, HCT-116; set-up: dose 10-20 mg/kg, route intraperitoneal; conditions: in vivo, 672 h; method in brief: as §7
HCT-116 [20] = experiment: Antitumor activity against human HCT116 cells xenografted in BALB/c-nu mouse assessed as tumor growth inhibition at 20 mg/kg, ip administered 3 times per week for 4 weeks measured every 2 to 3 days during treatment relative to control; assay type: functional; conditions: HCT-116, ip, route intraperitoneal, read-out: TGI; method in brief: as §3
HCT-116 [21] = experiment: Cytotoxicity against human HCT116 cells assessed as growth inhibition after 72 hrs by SRB assay; assay type: functional, cell-based; conditions: HCT-116, 72 h
Method in brief: (§8)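 HCT116 cells seeded at 6 × 10^3/well and grown 24 h. Day-zero plates fixed; others exposed 24, 48 or 72 h. Fixed with 10% TCA, stained with 0.4% SRB in 1% acetic acid, dye taken up in 10 mM Tris pH 10.0, read at 515 nm. Proliferation % = (compound − day zero)/(control − day zero) × 100. IC50 by nonlinear regression; four determinations.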

HCT-116 [22] = experiment: Cytotoxicity against human HCT116 cells assessed as growth inhibition after 48 hrs by SRB assay; assay type: functional, cell-based; conditions: HCT-116, 48 h; method in brief: as §8
HCT-116 [23] = experiment: Cytotoxicity against human HCT116 cells assessed as growth inhibition after 24 hrs by SRB assay; assay type: functional, cell-based; conditions: HCT-116, 24 h; method in brief: as §8
HCT-116 [24] = experiment: Cytotoxicity against human HCT116 cells assessed as growth inhibition after 24 to 72 hrs by SRB assay; assay type: functional, cell-based; method in brief: as §8
HCT-116 [25] = experiment: Cytotoxicity against human HCT116 cells assessed as growth inhibition at 5 to 20 uM by SRB assay; assay type: functional, cell-based; conditions: TDE = time-dependent effect; method in brief: as §8
HCT-116 [26] = experiment: Inhibition of Wnt/beta-catenin signaling pathway in human HCT116 cells assessed as downregulation of total beta-catenin protein expression at 5 to 10 uM after 24 to 48 hrs by Western blot analysis; assay type: cell-based
Method in brief: (§9)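 HCT116 cells treated 24 or 48 h. Lysed in RIPA buffer; equal protein run on 8−13% SDS-PAGE, blotted to PVDF, probed for β-catenin, c-myc and cyclin D1, detected by ECL. β-Actin served as internal standard; four determinations.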

HCT-116 [27] = experiment: Inhibition of Wnt/beta-catenin signaling pathway in human HCT116 cells assessed as downregulation of CMYC protein expression at 5 to 10 uM after 24 to 48 hrs by Western blot analysis; assay type: cell-based; method in brief: as §9
HCT-116 [28] = experiment: Inhibition of Wnt/beta-catenin signaling pathway in human HCT116 cells assessed as downregulation of CCND1 protein expression at 5 to 10 uM after 24 to 48 hrs by Western blot analysis; assay type: cell-based; method in brief: as §9
HCT-116 [29] = experiment: Inhibition of Wnt/beta-catenin signaling pathway in human HCT116 cells assessed as downregulation of NKD1 mRNA expression at 5 to 10 uM after 12 hrs by real-time PCR analysis; assay type: cell-based; method in brief: as §1
HCT-116 [30] = experiment: Inhibition of Wnt/beta-catenin signaling pathway in human HCT116 cells assessed as downregulation of DKK1 mRNA expression at 5 to 10 uM after 12 hrs by real-time PCR analysis; assay type: cell-based; method in brief: as §1
HCT-116 [31] = experiment: Inhibition of Wnt/beta-catenin signaling pathway in human HCT116 cells assessed as downregulation of AXIN2 mRNA expression at 5 to 10 uM after 12 hrs by real-time PCR analysis; assay type: cell-based; method in brief: as §1
HCT-116 [32] = experiment: Inhibition of Wnt/beta-catenin signaling pathway in human HCT116 cells assessed as downregulation of PLAU mRNA expression at 5 to 10 uM after 12 hrs by real-time PCR analysis; assay type: cell-based; method in brief: as §1
HCT-116 [33] = experiment: Inhibition of Wnt/beta-catenin signaling pathway in human HCT116 cells assessed as downregulation of MMP7 mRNA expression at 5 to 10 uM after 12 hrs by real-time PCR analysis; assay type: cell-based; method in brief: as §1
HCT-116 [34] = experiment: Inhibition of Wnt/beta-catenin signaling pathway in human HCT116 cells assessed as downregulation of CMYC mRNA expression at 5 to 10 uM after 12 hrs by real-time PCR analysis; assay type: cell-based; method in brief: as §1

In the case of `O=C/C=C/c1ccccc1O` [2-HYDROXYCINNAMALDEHYDE], the inhibition (HCT-116 [1]) is reported as “Active”, the inhibition (HCT-116 [2]) is reported as “Active” and the inhibition (HCT-116 [3]) is reported as “Dose-dependent effect”. For the same compound, the inhibition (HEK293 [4]) was “inactive”, the inhibition (HEK293 [5]) was “Dose-dependent effect” and the inhibition in vivo at 10 mg/kg (HCT-116 [6]) was 52%. The inhibition (Mus musculus [7]) was “Active”, the inhibition (Mus musculus [8]) was “Active” and the inhibition (Mus musculus [9]) was “Active”. For the same compound, the inhibition (Mus musculus [10]) was “Active”, the inhibition (Mus musculus [11]) was “Active” and the inhibition (Mus musculus [12]) was “Active”. The inhibition (Mus musculus [13]) was “Active”, the inhibition (Mus musculus [14]) was “Active” and the inhibition (Mus musculus [15]) was “Active”. For the same compound, the inhibition (Mus musculus [16]) was “Active”, the inhibition (Mus musculus [17]) was “Active” and the Activity (Mus musculus [18]) was “Non-toxic”. The Activity (Mus musculus [19]) was “Non-toxic”, the inhibition in vivo at 20 mg/kg (HCT-116 [20]) was 69% and the IC50 (HCT-116 [21]) was 6.17 µM. The IC50 (HCT-116 [22]) was 6.62 µM, the IC50 (HCT-116 [23]) was 8.14 µM and the Activity (HCT-116 [24]) was “Dose-dependent effect”. The Activity (HCT-116 [25]) was “tde”, the inhibition (HCT-116 [26]) was “Active” and the inhibition (HCT-116 [27]) was “Active”. The inhibition (HCT-116 [28]) was “Active”, the inhibition (HCT-116 [29]) was “Active” and the inhibition (HCT-116 [30]) was “Active”. The inhibition (HCT-116 [31]) was “Active”, the inhibition (HCT-116 [32]) was “Active” and the inhibition (HCT-116 [33]) was “Active”. For the same compound, the inhibition (HCT-116 [34]) was “Active”.
